One may read the Ki as the dissociation constant of the complex between target and ligand, obtained from inhibition or displacement. Higher therefore signals lower affinity.

In one test the target is Sigma non-opioid intracellular receptor 1 (Cavia porcellus, UniProt Q60492). Briefly: Displacement of [3H](+)-pentazocine from sigma 1 receptor in guinea pig brain membrane. The format is cell membranes.
Sequence of Sigma non-opioid intracellular receptor 1 (Q60492 whole entry): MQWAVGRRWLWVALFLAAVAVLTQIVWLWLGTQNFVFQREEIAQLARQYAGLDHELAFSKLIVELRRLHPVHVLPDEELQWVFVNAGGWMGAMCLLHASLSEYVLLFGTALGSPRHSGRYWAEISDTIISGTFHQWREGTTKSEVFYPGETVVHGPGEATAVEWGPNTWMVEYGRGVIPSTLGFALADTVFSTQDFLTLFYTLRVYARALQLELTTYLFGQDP
Details: not given
Summed up:
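Guinea pig brain (minus cerebella) membranes were homogenized in ice-cold 0.32 M sucrose, pH 7.4, washed in 10 mM Tris-HCl, pH 7.4, and stored at −80 °C. Tritiated (+)-pentazocine (28 Ci/mmol; Kd 1.6 ± 0.3 nM, n = 3) was incubated with test compounds from 10^-11 to 10^-5 M in Tris-HCl, pH 7.4, for 150 min at 37 °C. Haloperidol defined nonspecific binding. Reactions were stopped by filtration through PEI-presoaked glass fiber filters.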
(In general: Displacement assays read how much labelled ligand stays bound in the presence of the test substance.)
Turning to `COc1ccc2cc(C(C)CCN(C)C)ccc2c1` (racemic), the Ki was 2.3 nM.

In the case of `C/C(=C\CN(C)C)c1cccc2ccccc12`, the affinity corresponds to a Ki of 102 nM.

For the compound `CC(CCN(C)C)c1ccc(-c2ccccc2)cc1` (stereo not given), the Ki was found to be 1.02 nM.

The compound `C/C(=C\CN(C)Cc1ccccc1)c1ccc(-c2ccccc2)cc1` had a Ki of 6.32 nM.

Consider `CC(CCN(C)C)c1cccc2ccccc12` (stereo not given), for which the Ki came out at 47.2 nM.

Compound `CC(CCN(C)Cc1ccccc1)c1ccc(-c2ccccc2)cc1` (stereo not given) registered a Ki of 5.8 nM.

`C/C(=C\CN(C)C)c1ccc2ccccc2c1` yielded a Ki of 19.8 nM.

Regarding `CN(C)CCC(C)(O)c1ccc2ccccc2c1` (racemic), the Ki was determined as 25 nM.

Compound `C/C(=C\CN(C)C)c1ccc2cc(O)ccc2c1` displayed a Ki of 229 nM.

Regarding `CC(CCN(C)C)c1ccc2ccccc2c1` (stereo not given), the Ki turned out to be 1.95 nM.

As for `C/C(=C\CN(C)Cc1ccccc1)c1ccc2ccccc2c1`, affinity was put at a Ki of 7.88 nM.

`C/C(=C\CN(C)C)c1ccc(-c2ccccc2)cc1`: the Ki came out at 1.4 nM.

The compound `CC(CCN(C)Cc1ccccc1)c1ccc2ccccc2c1` (stereo not given) registered an inhibition constant (Ki) of 5.4 nM.

The compound `CC(CCN(C)C)c1ccc2cc(O)ccc2c1` (racemic) came in with a Ki of 19 nM.

On to `COc1ccc2cc(/C(C)=C/CN(C)C)ccc2c1`, for which affinity was put at a Ki of 21.4 nM.

Biological target in another test: not listed separately
Briefly: Displacement of [3H]DTG from sigma 2 receptor in guinea pig brain membrane. The format is cell membranes, Cavia porcellus.
Details: not given
Summed up:
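Guinea pig brain membranes were incubated with test compounds, with 400 nM (+)-SKF10,047 added to mask σ1 sites. Incubation was in 50 mM Tris-HCl, pH 8.0, for 120 min at room temperature. Reactions were stopped with ice-cold 10 mM Tris-HCl, pH 8.0, and filtered through glass fiber filters presoaked in 0.5% poly(ethylenimine).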
Compound `COc1ccc2cc(C(C)CCN(C)C)ccc2c1` (racemic) came in with a Ki of 60.4 nM.

The compound `C/C(=C\CN(C)C)c1cccc2ccccc12` came in with a Ki of 701 nM.

Compound `CC(CCN(C)C)c1ccc(-c2ccccc2)cc1` (stereo not given) came in with a Ki of 161 nM.

The compound `C/C(=C\CN(C)Cc1ccccc1)c1ccc(-c2ccccc2)cc1` registered a Ki of 75.7 nM.

`CC(CCN(C)C)c1cccc2ccccc12` (stereo not given) had a Ki of 205 nM.

Turning to `CC(CCN(C)Cc1ccccc1)c1ccc(-c2ccccc2)cc1` (stereo not given), affinity was put at a Ki of 591 nM.

The compound `C/C(=C\CN(C)C)c1ccc2ccccc2c1` returned a Ki of 148 nM.

As to `CN(C)CCC(C)(O)c1ccc2ccccc2c1` (racemic), the affinity, expressed as Ki, was 171 nM.

In turn, `C/C(=C\CN(C)C)c1ccc2cc(O)ccc2c1` had a Ki of 1390 nM.

Compound `CC(CCN(C)C)c1ccc2ccccc2c1` (stereo not given) had a Ki of 43.8 nM.

Compound `C/C(=C\CN(C)Cc1ccccc1)c1ccc2ccccc2c1` yielded a Ki of 873 nM.

`C/C(=C\CN(C)C)c1ccc(-c2ccccc2)cc1` came in with a Ki of 106 nM.

Compound `CC(CCN(C)Cc1ccccc1)c1ccc2ccccc2c1` (stereo not given) displayed a Ki of 139 nM.

`CC(CCN(C)C)c1ccc2cc(O)ccc2c1` (racemic) yielded a Ki of 1330 nM.

The compound `COc1ccc2cc(/C(C)=C/CN(C)C)ccc2c1` had a Ki of 985 nM.

The species named for the next test is Cavia porcellus. The test can be described thus: Selectivity for sigma 1 receptor over sigma 2 receptor in guinea pig brain membranes. The format is cell membranes. The following applies: Membrane.
For `COc1ccc2cc(C(C)CCN(C)C)ccc2c1` (racemic), the Ratio Ki was determined as 26.3.

Take `C/C(=C\CN(C)C)c1cccc2ccccc12`: the Ratio Ki worked out at 6.87.

`CC(CCN(C)C)c1ccc(-c2ccccc2)cc1` (stereo not given): the Ratio Ki is 158.

`C/C(=C\CN(C)Cc1ccccc1)c1ccc(-c2ccccc2)cc1`: the Ratio Ki is 12.

On to `CC(CCN(C)C)c1cccc2ccccc12` (stereo not given), for which the Ratio Ki is 4.3.

For the compound `CC(CCN(C)Cc1ccccc1)c1ccc(-c2ccccc2)cc1` (stereo not given), the Ratio Ki is 102.

Regarding `C/C(=C\CN(C)C)c1ccc2ccccc2c1`, the Ratio Ki worked out at 7.5.

As for `CN(C)CCC(C)(O)c1ccc2ccccc2c1` (racemic), the Ratio Ki amounted to 6.8.

Regarding `C/C(=C\CN(C)C)c1ccc2cc(O)ccc2c1`, the Ratio Ki amounted to 6.1.

Turning to `CC(CCN(C)C)c1ccc2ccccc2c1` (stereo not given), the Ratio Ki came to 22.5.

Turning to `C/C(=C\CN(C)Cc1ccccc1)c1ccc2ccccc2c1`, the Ratio Ki was 111.

On to `C/C(=C\CN(C)C)c1ccc(-c2ccccc2)cc1`, for which the Ratio Ki is 75.7.

On to `CC(CCN(C)Cc1ccccc1)c1ccc2ccccc2c1` (stereo not given), for which the Ratio Ki turned out to be 25.7.

`CC(CCN(C)C)c1ccc2cc(O)ccc2c1` (racemic): the Ratio Ki was found to be 70.

Regarding `COc1ccc2cc(/C(C)=C/CN(C)C)ccc2c1`, the Ratio Ki came to 46.

These data come from ChEMBL document CHEMBL1144556, “Design, synthesis, and SAR analysis of novel selective sigma1 ligands” (Bioorg Med Chem, 2007).
